# In ChEMBL document CHEMBL1147141, “Potent nonpeptide antagonists of the bradykinin B1 receptor: structure-activity relationship studies with novel diaminochroman carboxamides” (J Med Chem, 2007):
# What was measured:
# [1] = molecular target: T1, B1 bradykinin receptor (Homo sapiens, UniProt P46663); assay: Displacement of [3H]DAK from human bradykinin B1 receptor expressed in CHOD cells; assay type: cell-based
# T1 sequence (P46663 whole entry): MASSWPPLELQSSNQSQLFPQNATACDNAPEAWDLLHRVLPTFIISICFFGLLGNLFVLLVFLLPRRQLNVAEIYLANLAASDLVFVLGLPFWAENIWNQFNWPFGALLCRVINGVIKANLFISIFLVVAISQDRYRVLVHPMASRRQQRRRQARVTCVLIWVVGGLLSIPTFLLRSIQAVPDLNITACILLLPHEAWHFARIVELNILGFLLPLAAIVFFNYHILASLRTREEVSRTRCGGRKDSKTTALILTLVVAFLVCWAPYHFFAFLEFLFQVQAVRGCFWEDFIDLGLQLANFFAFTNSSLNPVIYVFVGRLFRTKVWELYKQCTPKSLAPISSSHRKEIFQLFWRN
# [2] = molecular target: T1, B1 bradykinin receptor; assay: Antagonist activity at human bradykinin B1 receptor expressed in CHOD cells assessed as effect on DAK-induced calcium flux; assay type: functional, cell-based
# [3] = molecular target: T2, B1 bradykinin receptor (Oryctolagus cuniculus, UniProt P48748); assay: Antagonist activity at rabbit bradykinin B1 receptor; assay type: functional
# T2 sequence (P48748 whole entry): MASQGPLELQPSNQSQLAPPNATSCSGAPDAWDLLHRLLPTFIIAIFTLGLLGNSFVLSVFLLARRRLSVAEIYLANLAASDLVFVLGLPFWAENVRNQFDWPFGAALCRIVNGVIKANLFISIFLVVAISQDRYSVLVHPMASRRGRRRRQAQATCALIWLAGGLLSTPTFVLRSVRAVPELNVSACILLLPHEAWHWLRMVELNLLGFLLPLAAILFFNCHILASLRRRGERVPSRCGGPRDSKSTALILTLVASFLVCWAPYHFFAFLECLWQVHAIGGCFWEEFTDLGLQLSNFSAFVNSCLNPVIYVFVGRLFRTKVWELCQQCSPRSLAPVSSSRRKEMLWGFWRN
# [4] = Half life in Sprague-Dawley rat at 1 mg/kg, iv; assay type: ADME, organism-based; set-up: dose 1 mg/kg, route intravenous; settings: in vivo
# In short: (§1)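 Male Sprague-Dawley rats (225-280 g) with femoral and jugular vein cannulae were fasted overnight. They received an i.v. bolus of 1 mg/kg in 100% DMSO, prepared on the dosing day, n = 3. Blood was drawn via jugular cannula over 6 or 8 h into heparin. Plasma was acetonitrile-precipitated and measured by LC-MS/MS (positive MRM). Parameters were noncompartmental and reported with SEM.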
# [5] = Volume of distribution at steady state in Sprague-Dawley rat at 1 mg/kg, iv; assay type: ADME, organism-based; set-up: dose 1 mg/kg, route intravenous; settings: in vivo, read-out: Vss; in short: as §1
# [6] = molecular target: T3, B1 bradykinin receptor (Rattus norvegicus, UniProt P97583); assay: Antagonist activity at rat bradykinin B1 receptor; assay type: functional
# T3 sequence (P97583 whole entry): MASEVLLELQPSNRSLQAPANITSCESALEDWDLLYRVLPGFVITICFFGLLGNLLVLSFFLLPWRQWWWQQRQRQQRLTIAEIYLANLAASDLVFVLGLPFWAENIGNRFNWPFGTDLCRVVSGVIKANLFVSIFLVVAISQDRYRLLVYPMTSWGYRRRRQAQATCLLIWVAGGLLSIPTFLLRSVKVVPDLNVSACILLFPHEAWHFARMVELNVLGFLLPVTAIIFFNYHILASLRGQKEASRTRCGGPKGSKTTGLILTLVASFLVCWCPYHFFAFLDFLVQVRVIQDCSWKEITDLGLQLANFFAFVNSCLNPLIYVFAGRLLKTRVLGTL
# [7] = Oral bioavailability in Sprague-Dawley rat at 10 mg/kg, po; assay type: ADME, organism-based; settings: in vivo
# In short: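 Male Sprague-Dawley rats (225-280 g), cannulated and fasted overnight, were dosed by oral gavage at 10 mg/kg in 1% Tween 80, 2% HPMC, prepared 24-48 h before dosing, n = 3. Jugular blood was sampled over 6 or 8 h. Plasma was analysed by LC-MS/MS and parameters derived noncompartmentally.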
# [8] = Clearance in Sprague-Dawley rat at 1 mg/kg, iv; assay type: ADME, organism-based; set-up: dose 1 mg/kg, route intravenous; settings: in vivo; in short: as §1
# [9] = Metabolic stability in rat liver microsomes; assay type: ADME, Microsome; settings: read-out: Stability
# [10] = Metabolic stability in human liver microsomes; assay type: ADME, Microsome; settings: read-out: Stability
SMILES,Ki [1],IC50 [2],other results
CC(C)(C)NCc1ccc2c(c1)OCC[C@H]2NC(=O)C[C@@H](NS(=O)(=O)c1ccc(Cl)c(Cl)c1)c1ccccc1,7.6 nM (antagonist),24.3 nM (antagonist),–
CC(C)(C)NCc1ccc2c(c1)OCC[C@H]2NC(=O)C[C@@H](NS(=O)(=O)c1ccc(C(C)(C)C)cc1)c1ccccc1,24.8 nM (antagonist),60.9 nM (antagonist),–
CC(C)(C)NCc1ccc2c(c1)OCC[C@H]2NC(=O)C[C@@H](NS(=O)(=O)c1cc(Cl)c(F)cc1F)c1ccccc1,20.6 nM (antagonist),127 nM (antagonist),–
CC(C)(C)NCc1ccc2c(c1)OCC[C@H]2NC(=O)C[C@@H](NS(=O)(=O)c1ccccc1Cl)c1ccccc1,393 nM (antagonist),2030 nM (antagonist),–
CC(C)(C)NCc1ccc2c(c1)OCC[C@H]2NC(=O)C[C@@H](NS(=O)(=O)c1ccccc1C(F)(F)F)c1ccccc1,367 nM (antagonist),2000 nM (antagonist),–
CNCc1ccc2c(c1)OCC[C@H]2NC(=O)C[C@@H](NS(=O)(=O)c1ccc2ccccc2c1)c1ccccc1,138 nM (antagonist),212 nM (antagonist),–
CC(C)(C)NCc1ccc2c(c1)OCC[C@H]2NC(=O)C[C@@H](NS(=O)(=O)c1ccc2ccccc2c1)c1ccccc1,5.4 nM (antagonist),17 nM (antagonist),–
CC(C)(C)NCc1ccc2c(c1)OCC[C@H]2NC(=O)C[C@@H](NS(=O)(=O)c1ccc(Cl)cc1Cl)c1ccccc1,127 nM (antagonist),255 nM (antagonist),–
O=C(C[C@@H](NS(=O)(=O)c1ccc2ccccc2c1)c1ccccc1)N[C@@H]1CCOc2cc(CN3CCOCC3)ccc21,3.7 nM (antagonist),10.9 nM (antagonist),–
CC(C)NCc1ccc2c(c1)OCC[C@H]2NC(=O)C[C@@H](NS(=O)(=O)c1cccc(C(F)(F)F)c1)c1ccc(F)cc1,4.7 nM (antagonist),20.1 nM (antagonist),–
C[C@@H]1CCC[C@H](C)N1Cc1ccc2c(c1)OCC[C@H]2NC(=O)C[C@@H](NS(=O)(=O)c1ccc2ccccc2c1)c1ccccc1,13.4 nM (antagonist),96.3 nM (antagonist),–
O=C(C[C@@H](NS(=O)(=O)c1ccc2ccccc2c1)c1ccccc1)N[C@@H]1CCOc2cc(CN3CCCC3)ccc21,5.7 nM (antagonist),14.8 nM (antagonist),–
O=C(C[C@@H](NS(=O)(=O)c1cccc(C(F)(F)F)c1)c1ccc(F)cc1)N[C@@H]1CCOc2cc(CN3CCCC3)ccc21,5.5 nM (antagonist),19.7 nM (antagonist),IC50 [3]: 450 nM (antagonist); half-life [4]: 3.8 h; Vd [5]: 13.7 L/kg; Ki [6]: 151 nM (antagonist); bioavailability [7]: 41%; clearance [8]: 51.3 mL/min/kg; microsomal CLint [9]: 158 µL/min/mg; microsomal CLint [10]: 355 µL/min/mg
O=C(C[C@@H](NS(=O)(=O)c1ccc2ccccc2c1)c1ccccc1)N[C@@H]1CCOc2cc(CO)ccc21,> 50000 nM,> 4000 nM,–
O=C(C[C@@H](NS(=O)(=O)c1cccc(C(F)(F)F)c1)c1ccc(F)cc1)N[C@@H]1CCOc2cc(CNC3CCC3)ccc21,10 nM (antagonist),46.2 nM (antagonist),–
CC(C)NCc1ccc2c(c1)OCC[C@H]2NC(=O)C[C@@H](NS(=O)(=O)c1ccc2ccccc2c1)c1ccccc1,8.3 nM (antagonist),45.9 nM (antagonist),–
CC(C)(C)NCc1ccc2c(c1)OCC[C@H]2NC(=O)C[C@@H](NS(=O)(=O)c1cccc(C(F)(F)F)c1)c1ccccc1,17.9 nM (antagonist),78.4 nM (antagonist),–

SMILES,Ki [1],IC50 [2],other results
CC(C)CNCc1ccc2c(c1)OCC[C@H]2NC(=O)C[C@@H](NS(=O)(=O)c1cccc(C(F)(F)F)c1)c1ccc(F)cc1,5.9 nM (antagonist),14.8 nM (antagonist),–
CC(C)CNCc1ccc2c(c1)OCC[C@H]2NC(=O)C[C@@H](NS(=O)(=O)c1ccc2ccccc2c1)c1ccccc1,5 nM (antagonist),10.5 nM (antagonist),–
CC(C)(C)NCc1ccc2c(c1)OCC[C@H]2NC(=O)C[C@@H](NS(=O)(=O)c1ccc(F)c(Cl)c1)c1ccccc1,25.2 nM (antagonist),203 nM (antagonist),–
COCCNCc1ccc2c(c1)OCC[C@H]2NC(=O)C[C@@H](NS(=O)(=O)c1cccc(C(F)(F)F)c1)c1ccc(F)cc1,14 nM (antagonist),17.4 nM (antagonist),IC50 [3]: 1680 nM (antagonist); half-life [4]: 3.4 h; Vd [5]: 8.09 L/kg; Ki [6]: 208 nM (antagonist); bioavailability [7]: 49%; clearance [8]: 39.4 mL/min/kg; microsomal CLint [9]: 265 µL/min/mg; microsomal CLint [10]: 310 µL/min/mg
NCc1ccc2c(c1)OCC[C@H]2NC(=O)C[C@@H](NS(=O)(=O)c1ccc2ccccc2c1)c1ccccc1,308 nM (antagonist),352 nM (antagonist),–
Cc1c(Cl)cccc1S(=O)(=O)N[C@H](CC(=O)N[C@@H]1CCOc2cc(CNC(C)(C)C)ccc21)c1ccccc1,40.6 nM (antagonist),207 nM (antagonist),–
CC(C)(C)NCc1ccc2c(c1)OCC[C@H]2NC(=O)C[C@@H](NS(=O)(=O)c1ccc(Cl)c(Cl)c1)c1ccc(F)cc1,5 nM (antagonist),9.6 nM (antagonist),–
CC(C)(C)NCc1ccc2c(c1)OCC[C@H]2NC(=O)C[C@@H](NS(=O)(=O)c1cccc(C(F)(F)F)c1)c1ccc(C#N)cc1,120 nM (antagonist),566 nM (antagonist),–
CC(C)(C)NCc1ccc2c(c1)OCC[C@H]2NC(=O)C[C@@H](NS(=O)(=O)c1cccc(C(F)(F)F)c1)c1ccc(F)cc1,4.8 nM (antagonist),9.9 nM (antagonist),–
O=C(C[C@@H](NS(=O)(=O)c1ccc2ccccc2c1)c1ccccc1)N[C@@H]1CCOc2cc(CNC3CCCCC3)ccc21,21.8 nM (antagonist),69.9 nM (antagonist),–
CC(C)(C)NCc1ccc2c(c1)OCC[C@H]2NC(=O)C[C@@H](NS(=O)(=O)c1ccc(Cl)cc1)c1ccccc1,132 nM (antagonist),580 nM (antagonist),–
CC(C)(C)NCc1ccc2c(c1)OCC[C@H]2NC(=O)C[C@@H](NS(=O)(=O)c1cccc(Cl)c1)c1ccccc1,27.7 nM (antagonist),113 nM (antagonist),–
COCCNCc1ccc2c(c1)OCC[C@H]2NC(=O)C[C@@H](NS(=O)(=O)c1ccc(Cl)c(Cl)c1)c1ccc(F)cc1,6.7 nM (antagonist),9.4 nM (antagonist),–
CCNCc1ccc2c(c1)OCC[C@H]2NC(=O)C[C@@H](NS(=O)(=O)c1ccc2ccccc2c1)c1ccccc1,8.9 nM (antagonist),60.2 nM (antagonist),–
CN(C)Cc1ccc2c(c1)OCC[C@H]2NC(=O)C[C@@H](NS(=O)(=O)c1ccc2ccccc2c1)c1ccccc1,84.8 nM (antagonist),167 nM (antagonist),–
CC(C)(C)NCc1ccc2c(c1)OCC[C@H]2NC(=O)C[C@@H](NS(=O)(=O)c1ccc(C(F)(F)F)cc1)c1ccccc1,77.6 nM (antagonist),330 nM (antagonist),–
